Publication PMC7090343 (Heliyon, 2020)
≈ marks a conversion by molar mass, not a printed value. Where two headings read alike, the source gives them in different places. Marks after values point to notes of the source that are not given here.

Assays:
human tyrosinase = conditions: ref An et al., 2010, cited from earlier work
[1] = In vitro antioxidation activity; conditions: DPPH assay, mean of three replicates; for EC50 (antioxidation activity), crude and partitioned extracts: Table 1 experiment
In short: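 Five concentrations of test compound or extract were prepared in DMSO. Each was mixed with 0.15 mM DPPH in methanol and held at 25 °C for 30 min, then A517 was read. Ascorbic acid served as reference standard. Antioxidation (%) = [(A control − A sample)/A control] × 100. EC50 came from linear and nonlinear regression of % activity against concentration. Triplicates were used.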

SMILES | Type of inhibition of human tyrosinase (human tyrosinase; for L-DOPA) | Type of inhibition of human tyrosinase (human tyrosinase; for tyrosine) | EC50 (antioxidation activity), crude and partitioned extracts [1] | EC50 (antioxidation activity), crude and partitioned extracts ([1]; listed as ascorbic acid) [µg/mL] | EC50 value of pooled fractions after SG60CC ([1]; nonlinear regression, Table 4 experiment)
O=C(O)/C=C/c1ccc(O)cc1 [p-coumaric acid] | competitive | mixed type | – | – | –
O=C1O[C@H]([C@@H](O)CO)C(O)=C1O [Ascorbic acid, ascorbic acid] | – | – | 89.82^a μg/mL | 89.8 (≈ 510 µM) | 71.5^a μg/mL
